# What was measured:
# [1] = molecular target: Voltage-gated inwardly rectifying potassium channel KCNH2 (Homo sapiens, UniProt Q12809); test: Activity at HERG potassium channel; format: functional
# [2] = molecular target: 5-hydroxytryptamine receptor 2A (Homo sapiens, UniProt P28223); test: Displacement of [3H]ketanserin from human 5HT2A receptor expressed in CHOK1 cells; format: cell-based, CHO-K1
# Outline: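 Membranes from confluent CHO K1 cells expressing human 5-HT2A were incubated with [3H]ketanserin (76 Ci/mmol) for 15 min at 37 °C with shaking at 180 rpm. Buffer was 50 mM Tris pH 7.7, 0.1% ascorbate, pargyline, MgSO4 and 0.5 mM EDTA. Bound and free ligand were separated by GF/B filtration and the filters counted. Mianserin defined non-specific binding. Five-point log titrations were fitted with a four-parameter curve to give IC50 and Ki.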
# [3] = molecular target: T1, 5-hydroxytryptamine receptor 2C (Homo sapiens, UniProt P28335); test: Binding affinity to 5HT2C receptor
# T1 sequence (P28335 whole entry): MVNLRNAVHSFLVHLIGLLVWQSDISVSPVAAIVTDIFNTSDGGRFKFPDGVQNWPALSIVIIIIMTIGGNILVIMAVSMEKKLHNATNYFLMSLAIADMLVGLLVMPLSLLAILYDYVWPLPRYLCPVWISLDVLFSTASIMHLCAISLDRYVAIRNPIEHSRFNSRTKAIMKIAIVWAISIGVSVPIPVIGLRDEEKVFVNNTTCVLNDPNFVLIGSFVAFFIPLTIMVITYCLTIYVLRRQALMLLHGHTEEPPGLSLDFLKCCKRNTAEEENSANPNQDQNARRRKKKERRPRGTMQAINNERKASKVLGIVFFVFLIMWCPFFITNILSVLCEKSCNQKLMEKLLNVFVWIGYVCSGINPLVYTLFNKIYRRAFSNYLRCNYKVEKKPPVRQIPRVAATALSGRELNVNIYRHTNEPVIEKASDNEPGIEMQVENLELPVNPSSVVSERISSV
# [4] = molecular target: 5-hydroxytryptamine receptor 2A (Rattus norvegicus, UniProt P14842); test: Binding affinity to rat 5HT2A receptor
# 5-hydroxytryptamine receptor 2A (Rattus norvegicus, UniProt P14842), sequence (P14842 whole entry): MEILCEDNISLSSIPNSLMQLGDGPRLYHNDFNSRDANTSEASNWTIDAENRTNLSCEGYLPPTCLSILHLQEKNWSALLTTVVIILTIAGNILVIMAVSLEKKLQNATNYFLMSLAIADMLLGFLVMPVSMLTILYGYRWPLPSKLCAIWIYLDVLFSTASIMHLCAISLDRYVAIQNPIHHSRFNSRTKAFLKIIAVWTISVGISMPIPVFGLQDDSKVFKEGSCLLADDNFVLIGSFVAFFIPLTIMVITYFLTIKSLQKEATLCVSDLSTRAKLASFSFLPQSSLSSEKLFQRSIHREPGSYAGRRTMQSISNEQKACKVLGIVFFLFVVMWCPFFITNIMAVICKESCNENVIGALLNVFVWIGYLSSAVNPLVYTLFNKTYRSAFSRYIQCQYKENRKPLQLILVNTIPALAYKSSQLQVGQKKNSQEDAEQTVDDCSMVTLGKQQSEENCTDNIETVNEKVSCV
# 5-hydroxytryptamine receptor 2A (Homo sapiens, UniProt P28223), sequence (P28223 whole entry): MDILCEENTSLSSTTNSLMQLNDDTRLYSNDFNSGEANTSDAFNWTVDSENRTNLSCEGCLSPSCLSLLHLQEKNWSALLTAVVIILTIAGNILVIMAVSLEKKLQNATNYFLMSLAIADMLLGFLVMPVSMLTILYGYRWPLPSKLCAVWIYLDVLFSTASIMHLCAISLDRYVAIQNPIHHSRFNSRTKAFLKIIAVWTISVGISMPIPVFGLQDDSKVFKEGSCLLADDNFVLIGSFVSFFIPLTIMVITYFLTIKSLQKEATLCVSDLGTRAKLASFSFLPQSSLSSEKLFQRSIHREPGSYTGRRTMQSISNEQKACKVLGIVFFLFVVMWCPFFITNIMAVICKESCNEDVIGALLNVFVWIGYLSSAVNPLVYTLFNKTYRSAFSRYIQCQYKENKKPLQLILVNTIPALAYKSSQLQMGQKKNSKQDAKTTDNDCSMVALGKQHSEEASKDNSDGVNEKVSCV
# Voltage-gated inwardly rectifying potassium channel KCNH2, sequence (Q12809 whole entry): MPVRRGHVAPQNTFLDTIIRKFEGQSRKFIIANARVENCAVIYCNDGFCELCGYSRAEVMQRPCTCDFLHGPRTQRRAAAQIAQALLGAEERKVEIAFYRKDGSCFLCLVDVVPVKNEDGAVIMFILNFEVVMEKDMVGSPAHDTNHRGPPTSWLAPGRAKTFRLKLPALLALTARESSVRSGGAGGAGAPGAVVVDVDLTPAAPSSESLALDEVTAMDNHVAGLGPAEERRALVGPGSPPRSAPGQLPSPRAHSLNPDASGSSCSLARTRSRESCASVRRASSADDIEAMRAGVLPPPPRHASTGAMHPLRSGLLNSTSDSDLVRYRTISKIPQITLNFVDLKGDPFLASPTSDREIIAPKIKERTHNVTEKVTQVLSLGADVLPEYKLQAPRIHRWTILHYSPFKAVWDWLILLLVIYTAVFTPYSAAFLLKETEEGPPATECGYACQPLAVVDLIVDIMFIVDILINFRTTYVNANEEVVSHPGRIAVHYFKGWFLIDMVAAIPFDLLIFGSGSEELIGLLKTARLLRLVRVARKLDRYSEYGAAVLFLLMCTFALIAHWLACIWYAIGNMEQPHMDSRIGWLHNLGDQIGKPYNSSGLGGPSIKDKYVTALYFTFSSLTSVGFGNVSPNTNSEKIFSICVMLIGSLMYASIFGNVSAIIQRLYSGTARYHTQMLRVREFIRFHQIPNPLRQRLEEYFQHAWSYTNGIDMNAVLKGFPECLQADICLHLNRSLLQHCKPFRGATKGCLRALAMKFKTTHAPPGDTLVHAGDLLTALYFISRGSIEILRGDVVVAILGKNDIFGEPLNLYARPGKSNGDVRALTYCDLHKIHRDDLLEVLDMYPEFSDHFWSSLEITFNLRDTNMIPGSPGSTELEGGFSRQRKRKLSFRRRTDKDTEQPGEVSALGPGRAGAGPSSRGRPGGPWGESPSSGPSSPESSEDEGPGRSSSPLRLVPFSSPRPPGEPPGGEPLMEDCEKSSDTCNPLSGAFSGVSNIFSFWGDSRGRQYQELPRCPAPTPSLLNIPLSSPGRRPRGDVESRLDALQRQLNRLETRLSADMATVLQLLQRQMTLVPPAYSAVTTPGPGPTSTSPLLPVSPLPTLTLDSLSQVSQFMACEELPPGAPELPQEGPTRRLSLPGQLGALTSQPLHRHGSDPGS
IC50 [2],IC50 [3],IC50 [4],Compound,Activity [1]
0.071 µM,–,–,Cc1ccc(C2=CC(NC(C)(C)C)=NCCN2)c(C)c1,> 1000 nM
0.514 µM,–,–,CC(C)(C)NC1=NCCNC(c2cccc(C(F)(F)F)c2)=C1,> 1000 nM
0.0045 µM,–,–,CCC(C)(CC)NC1=NCCNC(c2ccccc2F)=C1,> 1000 nM
0.0037 µM,0.086 µM,–,CCC(CC)(CC)NC1=NCCNC(c2ccc(F)cc2F)=C1,> 1000 nM
0.0024 µM,–,–,Cc1ccc(C2=CC(NC(C)(C)Cc3ccccc3)=NCCN2)cc1,300 nM
0.021 µM,0.637 µM,–,CC(C)(C)NC1=NCCNC(c2ccc(F)cc2)=C1,> 1000 nM
0.0016 µM,–,–,CC1(NC2=NCCNC(c3ccc(F)cc3)=C2)CCCCC1,> 1000 nM
0.0015 µM,0.016 µM,–,CCC(C)(CC)NC1=NCCNC(c2ccc(F)cc2)=C1,> 1000 nM
0.014 µM,–,–,Cc1ccc(C2=CC(NC(C)(C)C)=NCCN2)c(F)c1,> 1000 nM
0.0008 µM,–,–,CCC1(NC2=NCCNC(c3ccc(F)cc3)=C2)CCCC1,> 1000 nM
0.011 µM,–,–,CC(C)(C)NC1=NCCNC(c2ccc(F)cc2F)=C1,> 1000 nM
0.0149 µM,0.075 µM,–,CCC(C)(CC)NC1=NCCNC(c2ccc(C)cc2)=C1,> 1000 nM
0.035 µM,1.05 µM,–,CC(C)(C)NC1=NCCNC(c2ccccc2)=C1,> 1000 nM
0.018 µM,–,–,CC(C)(C)NC1=NCCNC(c2ccccc2F)=C1,> 1000 nM
0.534 µM,–,–,COc1ccc(C2=CC(NC(C)(C)C)=NCCN2)cc1,> 1000 nM
0.0011 µM,0.027 µM,0.0023 µM,CCC1(NC2=NCCNC(c3ccc(F)cc3F)=C2)CCCC1,> 1000 nM
2.8 µM,–,–,CC(C)(C)NC1=NCCNC(c2ccc(C#N)cc2)=C1,> 1000 nM
0.011 µM,–,–,Cc1ccc(C2=CC(NC(C)(C)C)=NCCN2)cc1,> 1000 nM
0.076 µM,–,–,CC(C)(C)NC1=NCCNC(c2ccccc2Cl)=C1,> 1000 nM
0.0038 µM,–,–,CC(C)(Cc1ccccc1)NC1=NCCNC(c2ccccc2F)=C1,270 nM
0.0036 µM,–,–,CCC1(NC2=NCCNC(c3ccccc3F)=C2)CCCC1,> 1000 nM
0.112 µM,–,–,Cc1ccccc1C1=CC(NC(C)(C)C)=NCCN1,> 1000 nM
0.0014 µM,–,–,CC(C)(NC1=NCCNC(c2ccc(F)cc2F)=C1)C1CCC1,> 1000 nM
1.52 µM,–,–,CC(C)(C)CNC1=NCCNC(c2ccccc2F)=C1,> 1000 nM

Compound,IC50 [2],IC50 [3],IC50 [4],Activity [1]
CCN(CC)C1=NCCNC(c2ccc(C)cc2)=C1,> 1 µM,–,–,> 1000 nM
CCN(CC)C1=NCCNC(c2ccccc2F)=C1,> 1 µM,–,–,> 1000 nM
Cc1ccc(C2=CC(N3CCOCC3)=NCCN2)cc1,> 1 µM,–,–,> 1000 nM
Cc1ccc(C2=CC(N3CCNCC3)=NCCN2)cc1,> 1 µM,–,–,> 1000 nM

# From ChEMBL document CHEMBL1139732, “Identification and optimisation of 5-amino-7-aryldihydro-1,4-diazepines as 5-HT2A ligands” (Bioorg Med Chem Lett, 2006)
